For data set [1], the system named is HUVEC. In words: Cytotoxicity against HUVEC assessed as reduction in cell viability after 3 hrs under dark condition by MTT assay. Format: functional, cell-based. The conditions noted are these: Homo sapiens.
Data set [2] is described as follows: Self-aggregating property assessed as diameter of nanostructure by transmission electron microscopic method. In kind it is physicochemical.
The nature of data set [3]: Self-aggregating property assessed as diameter of nanostructure by scanning electron microscopic method. In kind it is physicochemical.
Data set [4] in a line: Induction of singlet oxygen production in 90% H2O/CH3CN mixture upon irradiation of 365 nanometer light assessed as oxygenation of 1,5-DHN by UV-Visible spectroscopic method. In kind it is functional. Summed up:
(§1)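 Singlet oxygen generation was followed by oxygenation of 1,5-dihydroxynaphthalene to juglone. Sensitizer solutions were irradiated in quartz cuvettes with 365 nm light.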

The subject of data set [5] is Hep 3B2. In words: Cytotoxicity against human Hep3B cells assessed as reduction in cell viability at 1 to 20 uM after 24 hrs under dark condition by MTT assay. Format: functional, cell-based. (Tetrazolium assays rely on reduction of a dye to a coloured formazan, in cell work by metabolically active cells.)
The subject of data set [6] is HUVEC. As to the kind of experiment: Cytotoxicity against HUVEC assessed as cell viability at 1 to 20 uM after 24 hrs under dark condition by MTT assay relative to control. In kind it is functional, Homo sapiens.
The test system of data set [7] is HUVEC. As to the kind of experiment: Cytotoxicity against HUVEC assessed as cell viability at 1 to 20 uM after 3 hrs under dark condition by MTT assay relative to control. Format: functional, Homo sapiens.
The subject of data set [8] is Hep 3B2. As to the kind of experiment: Cytotoxicity against human Hep3B cells assessed as reduction in cell viability after 3 hrs under dark condition by MTT assay. In kind it is functional, cell-based.
Data set [9] in a line: Self-aggregating property assessed as diameter of nanostructure by DLS method. In kind it is physicochemical.
A short description of data set [10]: Induction of singlet oxygen production in CH3CN upon irradiation of 365 nanometer light assessed as oxygenation of 1,5-DHN by measuring quantum yield at 33 uM by UV-Visible spectroscopic method. In kind it is functional. In short, it runs like this:
as §1

The test system of data set [11] is Hep 3B2. In words: Photocytotoxicity in human Hep3B cells assessed as cell damage preincubated for 1 hr followed by 365 nanometer UV light irradiation for 3 mins by propidium iodide staining based confocal fluorescence laser scanning microscopic method. Format: functional. In short, it runs like this: (§2)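 Hep3B cells, 30.000 cells/well, exposed to photosensitizer ([…] as printed) for 1 h, then irradiated with a 365 nm UV lamp, 6 W, for 3 min. Damaged or dead cells stained with propidium iodide (1 mM as printed) and imaged by confocal laser scanning microscopy, ex 488 nm, em 500–700 nm. Irradiated control wells received no photosensitizer.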

Data set [12] in a line: Induction of singlet oxygen production in H2O upon irradiation of 365 nanometer light assessed as oxygenation of 1,5-DHN by measuring quantum yield at 33 uM by UV-Visible spectroscopic method. Format: functional. Summed up:
as §1

Data set [13] concerns HUVEC. As to the kind of experiment: Cytotoxicity against HUVEC assessed as reduction in cell viability at 1 to 20 uM incubated for 3 hrs followed by incubation in compound free medium for 21 hrs under dark condition by MTT assay. Format: functional, cell-based. The conditions noted are these: Homo sapiens.
The test system of data set [14] is Hep 3B2. In words: Cytotoxicity against human Hep3B cells assessed as reduction in cell viability at 1 to 20 uM incubated for 3 hrs followed by incubation in compound free medium for 21 hrs under dark condition by MTT assay. In kind it is functional, cell-based.
Data set [15] in a line: Drug uptake in human Hep3B cell mitochondria at 10 uM after 1 hr by Draq5 staining based bright field microscopic method. In kind it is ADME. Particulars: hep 3b2, 1 h.
The nature of data set [16]: Induction of singlet oxygen production in 50% H2O/CH3CN mixture upon irradiation of 365 nanometer light assessed as oxygenation of 1,5-DHN by UV-Visible spectroscopic method. Format: functional. Summed up: as §1
Data set [17] in a line: Drug uptake in human Hep3B cell nuclear membrane at 10 uM after 1 hr by Draq5 staining based bright field microscopic method. In kind it is ADME, cell membranes. The conditions noted are these: hep 3b2, 1 h.
Data set [18] deals with Hep 3B2. In words: Photocytotoxicity in human Hep3B cells assessed as cell damage preincubated for 1 hr followed by 365 nanometer UV light irradiation for 3 mins by propidium iodide/Hoechst 33342 staining based static cytometry coupled fluorescence microscopic method. Format: functional. Summed up: (§3)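 Hep3B cells exposed to photosensitizer for 1 h, then irradiated at 365 nm for 3 min. PI-positive cells were quantified by fluorescence microscopy coupled with static cytometry and expressed as percentage of cells, with untreated cells as reference.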

A short description of data set [19]: Drug uptake in human Hep3B cell lysosome at 10 uM after 1 hr by Draq5 staining based bright field microscopic method. In kind it is ADME, subcellular. Particulars: hep 3b2, 1 h.
A short description of data set [20]: Drug uptake in human Hep3B cell endoplasmic reticulum at 10 uM after 1 hr by Draq5 staining based bright field microscopic method. In kind it is ADME, subcellular. Particulars: hep 3b2, 1 h.
In data set [21] the test system is Hep 3B2. As to the kind of experiment: Photocytotoxicity in human Hep3B cells assessed as cell damage at 20 uM preincubated for 1 hr followed by 365 nanometer UV light irradiation for 3 mins by propidium iodide/Hoechst 33342 staining based static cytometry coupled fluorescence microscopic method (reference value: 1.25%). In kind it is functional. Summed up:
as §3

Data set [22] is described as follows: Dark toxicity in human Hep3B cells assessed as cell damage at 20 uM after 1 hr by propidium iodide/Hoechst 33342 staining based static cytometry coupled fluorescence microscopic method (reference value: 1.25%). Particulars: hep 3b2, 1 h.
Data set [23] relates to Hep 3B2. As to the kind of experiment: Photocytotoxicity in human Hep3B cells assessed as cell damage at 10 uM preincubated for 1 hr followed by 365 nanometer UV light irradiation for 3 mins by propidium iodide staining based confocal fluorescence laser scanning microscopic method. Format: functional. Summed up: as §2
Data set [24] relates to HUVEC. As to the kind of experiment: Cytotoxicity against HUVEC assessed as reduction in cell viability at 1 to 20 uM after 3 hrs under dark condition by MTT assay. In kind it is functional, cell-based. Particulars: Homo sapiens.

Molecules are shown by their SMILES. Activity calls are given as the source filed them. The rule behind the calls is not given here.

The term IC50 denotes the concentration that gives 50% inhibition. For the compound `CC(C)[C@H](NC(=O)c1c2ccccc2nc2ccccc12)C(=O)NCCCCCCCCNC(=O)[C@@H](NC(=O)c1c2ccccc2nc2ccccc12)C(C)C`, the Activity entry was “Dose-dependent effect” in the data set on HUVEC [1]; 135 nm in data set [2]; 93 nm in data set [3]; 27% in the data set with HUVEC [6]; 46% with HUVEC [7]; “Dose-dependent effect” with Hep 3B2 [8]. The results for the Activity in [9], in [10] and in [12] were 122 nm, 0.96 and 0.01, respectively. The IC50 in the data set with HUVEC [1] came to 18.6 µM; in the data set with Hep 3B2 [8], 29.5 µM. In addition, the outcome (in data set [4]; in the data set on Hep 3B2 [11]; in the data set on HUVEC [13]; with Hep 3B2 [14]; in data set [16]; in the data set with Hep 3B2 [18]) was inactive. Also, the result in the data set with Hep 3B2 [5] was Active. Besides, the Drug uptake result is reported as “Not Active” in data set [15], “Active” in [17], “Not Active” in data set [19] and “Not Active” in [20].

As for `CCCNC(=O)[C@@H](NC(=O)c1c2ccccc2nc2ccccc12)C(C)C`, the result (in data set [4]; with Hep 3B2 [23]; in data set [16]) was Active. For the same compound, the outcome in the data set with Hep 3B2 [5], with HUVEC [13], in the data set on Hep 3B2 [14] and with HUVEC [24] was inactive. Further, the Activity entry in data set [9] is “Not Active”; in the data set on Hep 3B2 [21], 8.7%; in data set [10], 0.97; in [22], 3.38%; in data set [12], 0.263.

(Values after ChEMBL document CHEMBL4219076, “Synthesis, spectroscopic studies and biological evaluation of acridine derivatives: The role of aggregation on the photodynamic efficiency” (Bioorg Med Chem Lett, 2018).)
